Laboratory results published in ChEMBL document CHEMBL4699650, “SAR Investigation and Discovery of Water-Soluble 1-Methyl-1,4-dihydroindeno[1,2-c]pyrazoles as Potent Tubulin Polymerization Inhibitors” (J Med Chem, 2020).
Calls of active or inactive are those of the source. The rule behind the calls is not given here.

Tests used:
HepG2 [1] = assay: Induction of apoptosis in human HepG2 cells assessed as live cells at 5 nM incubated for 24 hrs by Annexin V-PE and 7-AAD staining based flow cytometry (reference value: 93.2%); format: functional
Summary of the method: (§1)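 HepG2 cells seeded at 3 × 10⁵ cells/well, adhered overnight, exposed at 5, 10 or 20 nM for 12 or 24 h. Harvested into Annexin V binding buffer and stained with annexin V-PE and 7-AAD for 15 min at room temperature in the dark, then analysed by flow cytometry. Gates: live (−/−), early apoptotic (+/−), late apoptotic (+/+), necrotic (−/+).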

HepG2 [2] = assay: Induction of apoptosis in human HepG2 cells assessed as necrotic cells at 10 nM incubated for 24 hrs by Annexin V-PE and 7-AAD staining based flow cytometry (reference value: 0.34 %); format: functional; summary of the method: as §1
HepG2 [3] = assay: Induction of cell cycle arrest in human HepG2 cells assessed as accumulation in G2/M phase incubated for 24 hrs by propidium iodide staining based flow cytometry; format: functional; conditions: dose nM 5-20, time 24.0 hrs
[4] = Selectivity index, ratio of GI50 for cytotoxicity against human L02 cells to GI50 for antiproliferation activity against human HepG2 cells assessed as cell growth inhibition measured after 72 hrs by MTT assay; format: toxicity, cell-based; conditions: L02 cells and HepG2 cells, read-out: RatioGI50
Summary of the method: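 MTT assay: cells seeded 4–7 × 10³/well, adhered overnight, exposed to a concentration series for 72 h. MTT (2.5 mg/mL stock) added for 4 h, crystals dissolved in DMSO, absorbance read at 570 nm. GI50 is mean ± SD of ≥3 independent experiments. Selectivity = GI50 on normal LO2 / GI50 on HepG2. Resistance fold = GI50 on resistant cells / GI50 on sensitive cells.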

HepG2 [5] = assay: Antitumor activity against human HepG2 cells xenografted in Balb/c nude mouse assessed as reduction in tumor volume at 5 mg/kg, iv administered every 2 days for 21 days and measured at 3 days interval during compound dosing; format: functional; parameters: scale not given: the % may be the effect or the level left; conditions: time 21 day
Summary of the method: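 Nude mice received 200 μL PBS containing HepG2 at 1 × 10⁷ cells/mL subcutaneously in the right armpit. Randomised at 90 mm³ tumour volume, five per group. Compound given iv as a 2.0 mg/mL solution in distilled water, 5 or 10 mg/kg every two days for 21 days, with a water vehicle group. Tumour volume (L × W²/2) and body weight recorded every 3 days. Inhibition = (1 − RTV treated/RTV vehicle) × 100%.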

HepG2 [6] = assay: Induction of apoptosis in human HepG2 cells assessed as early apoptotic cells at 5 nM incubated for 24 hrs by Annexin V-PE and 7-AAD staining based flow cytometry (reference value: 4.16 %); format: functional; summary of the method: as §1
HepG2 [7] = assay: Induction of cell cycle arrest in human HepG2 cells assessed as accumulation in S phase at 5 nM incubated for 24 hrs by propidium iodide staining based flow cytometry (reference value: 26.65%); format: functional
[8] = Resistance index, ratio of GI50 for antiproliferation activity against human A549/Taxol cells to GI50 for antiproliferation activity against human A549 cells assessed as cell growth inhibition measured after 72 hrs by MTT assay
[9] = Inhibition of porcine brain tubulin polymerization measured every 60 sec for 60 mins in presence of GTP by fluorescence assay; parameters: species or system Sus scrofa
Summary of the method: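 Fluorescence kit assay using 2 mg/mL porcine brain tubulin with 2 mM MgCl₂, 0.5 mM EGTA, 1 mM GTP and 15% glycerol. Compound at various concentrations preincubated 1 min at 37 °C before adding the tubulin mix. Read at ex 355/em 460 nm every 60 s for 60 min. IC50 is the concentration giving 50% inhibition at 60 min; mean ± SD of ≥3 independent experiments.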

[10] = Cytotoxicity against human L02 cells assessed as assessed as cell growth inhibition measured after 72 hrs by MTT assay; format: cell-based
Summary of the method: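 LO2 normal liver cells cultured in RPMI-1640/10% FBS at 37 °C, 5% CO2 and seeded at 4−7 × 10³ cells/well. Graded concentrations applied for 72 h, then MTT readout at 570 nm. GI50 is the concentration giving 50% growth inhibition, mean ± SD of at least three independent experiments.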

[11] = molecular target: Tubulin beta (Homo sapiens) (UniProt P68371+Q9H4B7+Q13509+P04350+Q3ZCM7+P07437+Q13885+Q9BVA1+Q9BUF5+A6NNZ2); assay: Inhibition of N,N'-Ethylenebis(iodoacetamide) binding to beta-tubulin in human HepG2 cells assessed as reduction in EBI/beta-tubulin adduct formation preincubated for 2 hrs followed by EBI addition and measured after 1.5 hrs by Western blot analysis; format: cell-based; conditions: dose microM 0.2-25, time 3.5 hrs
Summary of the method: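 HepG2 seeded 5 × 10⁵ cells/well, adhered overnight. […] Lysate protein (20 μg) run on 10% polyacrylamide gel on ice and transferred to PVDF. Probed with anti-β-tubulin 16 h at 4 °C, then HRP secondary. Chemiluminescence detection.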

HepG2 [12] = assay: Induction of cell cycle arrest in human HepG2 cells assessed as accumulation in G1 phase at 20 nM incubated for 24 hrs by propidium iodide staining based flow cytometry (reference value: 60.76%); format: functional
HepG2 [13] = assay: Induction of apoptosis in human HepG2 cells assessed as necrotic cells at 5 nM incubated for 12 hrs by Annexin V-PE and 7-AAD staining based flow cytometry (reference value: 0.55 %); format: functional; summary of the method: as §1
HepG2 [14] = assay: Induction of apoptosis in human HepG2 cells assessed as late apoptotic cells at 5 nM incubated for 12 hrs by Annexin V-PE and 7-AAD staining based flow cytometry (reference value: 2.79%); format: functional; summary of the method: as §1
HepG2 [15] = assay: Induction of apoptosis in human HepG2 cells assessed as PARP cleavage at 2.5 to 20 nM incubated for 24 hrs by western blot analysis; format: functional, cell-based; conditions: dose nM 2.5-20, time 24.0 hrs
Summary of the method: (§2)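 Lysates (20 μg protein) separated by 10% PAGE and blotted to PVDF. Probed for Bax, Bcl-2, cleaved caspase-3 and cleaved PARP, detected by ECL and quantified by densitometry.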

HepG2 [16] = assay: Induction of cell cycle arrest in human HepG2 cells assessed as accumulation in G1 phase at 5 nM incubated for 24 hrs by propidium iodide staining based flow cytometry (reference value: 60.76%); format: functional
HepG2 [17] = assay: Induction of apoptosis in human HepG2 cells assessed as increase in cleaved caspase-3 expression incubated for 24 hrs by Western blot analysis; format: functional, cell-based; conditions: dose nM 2.5-20, time 24.0 hrs; summary of the method: as §2
HepG2 [18] = assay: Induction of apoptosis in human HepG2 cells assessed as live cells at 10 nM incubated for 24 hrs by Annexin V-PE and 7-AAD staining based flow cytometry (reference value: 93.2%); format: functional; summary of the method: as §1
HepG2 [19] = assay: Induction of apoptosis in human HepG2 cells assessed as necrotic cells at 10 nM incubated for 12 hrs by Annexin V-PE and 7-AAD staining based flow cytometry (reference value: 0.55 %); format: functional; summary of the method: as §1
HepG2 [20] = assay: Induction of apoptosis in human HepG2 cells assessed as live cells at 10 nM incubated for 12 hrs by Annexin V-PE and 7-AAD staining based flow cytometry (reference value: 92.1%); format: functional; summary of the method: as §1
HepG2 [21] = assay: Induction of apoptosis in human HepG2 cells assessed as early apoptotic cells at 5 nM incubated for 12 hrs by Annexin V-PE and 7-AAD staining based flow cytometry (reference value: 4.52%); format: functional; summary of the method: as §1

Q: Which Activity (HepG2 [1]) does the source give for CCOc1cccc(Nc2nn(C)c3c2Cc2cc(OCC)c(OCCCN)cc2-3)c1 here?
A: 85.6%

Q: What about the Activity (HepG2 [2]) of the same molecule?
A: 0.61%

Q: And the Activity (HepG2 [3])?
A: Dose-dependent effect

Q: And the selectivity ratio at 72 h [4]?
A: 118

Q: And the Activity (HepG2 [5])?
A: 54%

Q: What about the Activity (HepG2 [6]) of the same molecule?
A: 9.75%

Q: And the Activity (HepG2 [7])?
A: 30.66%

Q: What about the RatioGI50 [8] of the same molecule?
A: 4

Q: What about the IC50 [9] of the same molecule?
A: 3.7 µM

Q: What about the GI50 at 72 h [10] of the same molecule?
A: 0.284 µM

Q: And the inhibition [11]?
A: Dose-dependent effect

Q: And the Activity (HepG2 [12])?
A: 3.11%

Q: What about the Activity (HepG2 [13]) of the same molecule?
A: 0.43%

Q: What about the Activity (HepG2 [14]) of the same molecule?
A: 3.53%

Q: What about the Activity (HepG2 [15]) of the same molecule?
A: Active

Q: What about the Activity (HepG2 [16]) of the same molecule?
A: 49.56%

Q: And the Activity (HepG2 [17])?
A: Dose-dependent effect

Q: And the Activity (HepG2 [18])?
A: 75.5%

Q: What about the Activity (HepG2 [19]) of the same molecule?
A: 0.92%

Q: And the Activity (HepG2 [20])?
A: 85.2%

Q: What about the Activity (HepG2 [21]) of the same molecule?
A: 5.66%
